# The source made the active and inactive calls. The rule behind the calls is not given here.
# How the values were obtained:
# [1] = Drug uptake in Swiss mouse blood at 50 mg/kg, po administered as single dose after 0.25 hrs by UPLC/MS/ESI analysis; assay type: ADME, organism-based; settings: whole blood, read-out: Drug uptake
# Procedure, shortened: (§1)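 Mice were given the compound orally as a single dose of either 25 or 50 mg/kg, one group per dose. Plasma concentrations were followed over time up to 24 h, and the pharmacokinetic parameters were derived from the concentration-time profile.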
# Trypanosoma cruzi = assay: Antitrypanosomal activity against nifurtimox-sensitive Trypanosoma cruzi Tulahuen CL2 infected in human MRC5 SV2 cells assessed as reduction in parasite burden after 168 hrs by CPRG and Nonidet based spectrophotometric analysis; assay type: functional, organism-based; settings: Tulahuen CL2, MRC-5 SV2, 168 h
# [2] = Cmax in Swiss mouse at 25 mg/kg, po administered as single dose after 24 hrs by UPLC/MS/ESI analysis; assay type: ADME, organism-based; set-up: dose 25 mg/kg, route oral; settings: in vivo
# Procedure, shortened: (§2)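 Mice in groups received one oral dose of 25 or 50 mg/kg. Plasma concentrations were followed over time up to 24 h, and PK parameters including T1/2 were derived from the concentration–time profile.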
# Leishmania infantum = assay: Antileishmanial activity against Leishmania infantum MHOM/MA (BE)/67 amastigotes infected in primary peritoneal mouse macrophages after 120 hrs by giemsa staining-based microscopic analysis; assay type: functional, organism-based; settings: MHOM/MA (BE)/67, 120 h
# [3] = Drug uptake in Swiss mouse blood at 25 mg/kg, po administered as single dose after 2 hrs by UPLC/MS/ESI analysis; assay type: ADME, organism-based; settings: whole blood, read-out: Drug uptake; procedure, shortened: as §1
# [4] = Drug level in Swiss mouse blood infected with Trypanosoma brucei brucei Squib 427 at 50 mg/kg, po bid for 5 days measured after 4 hrs after last dose by UPLC/MS/ESI analysis; assay type: ADME, organism-based; settings: whole blood, read-out: Drug uptake
# [5] = Drug metabolism in mouse liver microsomes assessed as UGT mediated compound […] by measuring parent compound remaining at 5 uM after 30 mins in presence of UDPGA by UPLC/MS/ESI analysis; assay type: ADME; settings: 0.5 h
# Procedure, shortened: (§3)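 Metabolic stability was run with mouse liver microsomal fraction (S9) and read as percent parent compound remaining over incubation time. Diclofenac served as the reference compound.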
# [6] = Ratio of Cmax in Swiss mouse at 50 mg/kg, po administered as single dose after 24 hrs by LC-MS analysis to IC50 for antitrypanosomal activity against suramin-sensitive Trypanosoma brucei brucei Squib 427 after 72 hrs by resazurin dye-based fluorimetric analysis; assay type: ADME, organism-based; settings: in vivo
# [7] = Clearance in Swiss mouse infected with Trypanosoma brucei brucei Squib 427 at 25 mg/kg, po administered as single dose after 24 hrs by UPLC/MS/ESI analysis; assay type: ADME, organism-based; settings: in vivo
# [8] = test system: Trypanosoma brucei brucei; assay: Antitrypanosomal activity against Trypanosoma brucei brucei Squib 427 infected in Swiss mouse assessed as mouse survival at 10 mg/kg, ip administered as single dose for 5 days and measured on day 14 post infection; assay type: functional, organism-based
# Procedure, shortened: (§4)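 Acute T. b. brucei mouse infection model. Dosing was PO or IP at 10–50 mg/kg, once (SID) or twice (BID) daily for 5 days after infection, with 3 mice per group. […] Read-outs were mean survival time and survivors on day 14 post infection.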
# [9] = Protein binding in mouse plasma at 2 uM after 6 hrs by equilibrium dialysis and LC-MS analysis; assay type: ADME, cell-free; settings: read-out: PPB (converted)
# [10] = Drug level in Swiss mouse blood infected with Trypanosoma brucei brucei Squib 427 at 50 mg/kg, po bid for 5 days measured after 0.5 hrs after last dose by UPLC/MS/ESI analysis; assay type: ADME, organism-based; settings: whole blood, read-out: Drug uptake
# [11] = test system: Trypanosoma brucei brucei; assay: Antitrypanosomal activity against suramin-sensitive Trypanosoma brucei brucei Squib 427 after 72 hrs by resazurin dye-based fluorimetric analysis; assay type: functional, organism-based; settings: Squib 427, 72 h
# [12] = test system: Trypanosoma brucei brucei; assay: Antitrypanosomal activity against Trypanosoma brucei brucei Squib 427 infected in Swiss mouse assessed as mouse survival at 25 mg/kg, po bid for 5 days and measured on day 14 post infection; assay type: functional, organism-based; procedure, shortened: as §4
# [13] = AUC (0 to >4 hrs) in Swiss mouse at 25 mg/kg, po administered as single dose by UPLC/MS/ESI analysis; assay type: ADME, organism-based; settings: in vivo; procedure, shortened: as §2
# [14] = Drug uptake in Swiss mouse blood at 25 mg/kg, po administered as single dose after 24 hrs by UPLC/MS/ESI analysis; assay type: ADME, organism-based; settings: whole blood, read-out: Drug uptake; procedure, shortened: as §1
# [15] = Drug level in Swiss mouse blood infected with Trypanosoma brucei brucei Squib 427 at 25 mg/kg, po bid for 5 days measured after 2 hrs after last dose by UPLC/MS/ESI analysis; assay type: ADME, organism-based; settings: whole blood, read-out: Drug uptake
# [16] = Protein binding in 10% FBS in Trypanosoma brucei culture medium at 10 uM after 6 hrs by equilibrium dialysis and LC-MS analysis; assay type: ADME, cell-free, Bos taurus, Serum; settings: cattle, read-out: PB
# [17] = Drug metabolism in human liver microsomes assessed as CYP450 mediated compound […] by measuring parent compound remaining at 5 uM after 30 mins in presence of NADPH by UPLC/MS/ESI analysis; assay type: ADME; settings: read-out: Stability
# [18] = AUC (0 to >4 hrs) in Swiss mouse infected with Trypanosoma brucei brucei Squib 427 at 25 mg/kg, po administered as single dose by UPLC/MS/ESI analysis; assay type: ADME, organism-based; settings: in vivo
# [19] = Cytotoxicity against human MRC5 SV2 cells after 72 hrs by resazurin dye-based fluorimetric analysis; assay type: cell-based; settings: MRC-5 SV2, 72 h
# [20] = test system: Trypanosoma brucei brucei; assay: Antitrypanosomal activity against Trypanosoma brucei brucei Squib 427 infected in Swiss mouse assessed as mean survival days at 25 mg/kg, po bid for 5 days; assay type: functional
# Procedure, shortened: (§5)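 Acute mouse infection model with T. b. brucei. Dosing ran for 5 days after infection, orally or intraperitoneally, once or twice daily. Groups were 3 mice each, with vehicle-treated infected controls. The read-out was mean survival time in days, plus the number of survivors on day 14 post-infection.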
# [21] = Drug metabolism in mouse liver microsomes assessed as UGT mediated compound […] by measuring parent compound remaining at 5 uM after 15 mins in presence of UDPGA by UPLC/MS/ESI analysis; assay type: ADME; settings: 0.25 h; procedure, shortened: as §3
# [22] = test system: Trypanosoma brucei brucei; assay: Antitrypanosomal activity against Trypanosoma brucei brucei Squib 427 infected in Swiss mouse assessed as mean survival days at 10 mg/kg, ip administered as single dose for 5 days; assay type: functional; procedure, shortened: as §5
# [23] = Cmax in Swiss mouse infected with Trypanosoma brucei brucei Squib 427 at 25 mg/kg, po administered as single dose after 24 hrs by UPLC/MS/ESI analysis; assay type: ADME, organism-based; set-up: dose 25 mg/kg, route oral; settings: in vivo
# [24] = Drug metabolism in human liver microsomes assessed as UGT mediated compound […] by measuring parent compound remaining at 5 uM after 30 mins in presence of UDPGA by UPLC/MS/ESI analysis; assay type: ADME; settings: read-out: Stability
# [25] = Drug uptake in Swiss mouse blood at 50 mg/kg, po administered as single dose after 4 hrs by UPLC/MS/ESI analysis; assay type: ADME, organism-based; settings: whole blood, read-out: Drug uptake; procedure, shortened: as §1
# [26] = Tmax in Swiss mouse at 25 mg/kg, po administered as single dose after 24 hrs by UPLC/MS/ESI analysis; assay type: ADME, organism-based; settings: in vivo; procedure, shortened: as §1
# [27] = Protein binding in 10% FBS in Trypanosoma brucei culture medium assessed as drug recovery at 2 uM after 6 hrs by equilibrium dialysis and LC-MS analysis; assay type: ADME, cell-free, Bos taurus, Serum; settings: cattle, read-out: Drug recovery
# [28] = Protein binding in 10% FBS in Trypanosoma brucei culture medium at 2 uM after 6 hrs by equilibrium dialysis and LC-MS analysis; assay type: ADME, cell-free, Bos taurus, Serum; settings: cattle, read-out: PB
# [29] = Drug level in Swiss mouse blood infected with Trypanosoma brucei brucei Squib 427 at 25 mg/kg, po bid for 5 days measured after 0.5 hrs after last dose by UPLC/MS/ESI analysis; assay type: ADME, organism-based; settings: whole blood, read-out: Drug uptake
smiles,measurement,setting,value
Nc1nc(Nc2ccc(F)cc2)nc(Oc2ccc(F)cc2)n1,concentration at 0.25 h,[1],1320 ng/mL
same,IC50,Trypanosoma cruzi,> 64 µM
same,Cmax,[2],1180 ng/mL
same,IC50,Leishmania infantum,> 64 µM
same,concentration at 2 h,[3],1320 ng/mL
same,concentration at 4 h,[4],800 ng/mL
same,Stability,[5],103%
same,Ratio,[6],10
same,CL/F,[7],176 mL/min
same,Activity,[8],inactive
same,"fraction unbound at 6 h, 2 µM",[9],0.04
same,concentration at 0.5 h,[10],2870 ng/mL
same,IC50,[11],0.6 µM
same,Activity,[12],inactive
same,AUC at 4 h,[13],13800 ng·h/mL
same,concentration at 24 h,[14],50 ng/mL
same,concentration at 2 h,[15],1100 ng/mL
same,"fraction unbound at 6 h, 10 µM",[16],0.498
same,"remaining at 0.5 h, 5 µM",[17],85%
same,AUC at 4 h,[18],4710 ng·h/mL
same,IC50,[19],> 64 µM
same,MST,[20],6 days
same,Stability,[21],97%
same,MST,[22],7 days
same,Cmax,[23],2690 ng/mL
same,"remaining at 0.5 h, 5 µM",[24],97%
same,concentration at 4 h,[25],2030 ng/mL
same,Tmax,[26],2.3 h
same,"recovery at 6 h, 2 µM",[27],96.1%
same,"fraction unbound at 6 h, 2 µM",[28],0.5 to 0.51
same,concentration at 0.5 h,[29],2090 ng/mL
